Bioassay records from PubChem BioAssay.
Most compounds without a hit are left out; they make up all but 3.6% or so of the library.
PAFAH1B2 FP inh = PAFAH1B2 enzyme inhibitors, primary screen, biochemical, fluorescence polarization, human; Platelet-activating factor acetylhydrolase IB subunit alpha2 (Homo sapiens), P68402; recombinant PAFAH1B2, FP-rhodamine activity probe; inhibition, % at 3.39 µM; 340,000 tested, 1.2% active;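 active = inhibition above the mean of all tested compounds plus 3 SD, cut at about 24% in these data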;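 note: 0% = enzyme with DMSO and 100% = wells lacking PAFAH1B2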
Target sequence (P68402 whole entry, looked up): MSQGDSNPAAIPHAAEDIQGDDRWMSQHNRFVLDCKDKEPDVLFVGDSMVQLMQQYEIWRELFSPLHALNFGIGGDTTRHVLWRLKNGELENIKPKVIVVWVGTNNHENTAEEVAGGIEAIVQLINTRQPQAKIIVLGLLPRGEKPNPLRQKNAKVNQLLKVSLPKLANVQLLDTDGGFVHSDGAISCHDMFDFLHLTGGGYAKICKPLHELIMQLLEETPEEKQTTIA
VIM-2 inh = VIM-2 metallo-beta-lactamase inhibitors, primary screen, biochemical, epi-absorbance readout, Pseudomonas aeruginosa enzyme; purified VIM-2, nitrocefin hydrolysis, epi-absorbance fluorescence; 290,000 tested, 0.89% active; AID 1527, 2009; inhibition, % at 5.6 µM;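 active = inhibition above the mean of all tested compounds plus 3 SD, cutoff set per screening run, cut at about 7.5% in these data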;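 note: red hydrolysis product quenches plate fluorescence so inhibitors raise well fluorescence; 0% = enzyme with DMSO and 100% = DMSO without enzyme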
PAFAH1B3 FP inh = PAFAH1B3 enzyme inhibitors, primary screen, biochemical, fluorescence polarization, human. Platelet-activating factor acetylhydrolase IB subunit alpha1 (Homo sapiens), Q15102. recombinant PAFAH1B3, FP-rhodamine probe. inhibition, % at 3.39 µM. 340,000 tested, 0.28% active. AID 492972, 2010;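 active = inhibition above the screen-wide average of all tested compounds plus 3 SD, cut at about 25% in these data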;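 note: 0% = enzyme with DMSO only and 100% = wells lacking PAFAH1B3 protein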
pPAFAH inh = pPAFAH enzyme inhibitors, primary screen, biochemical, fluorescence polarization, human; Platelet-activating factor acetylhydrolase (Homo sapiens), Q13093; recombinant pPAFAH, FP-rhodamine probe fluorescence polarization; inhibition, % at 3.39 µM; 330,000 tested, 1.5% active; AID 463082, 2010;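 active = inhibition above the mean inhibition across the screen plus 3 SD, cut at about 25% in these data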;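 note: inhibitors block binding of the rhodamine activity-based probe so polarization drops; 0% = enzyme with DMSO and 100% = wells lacking pPAFAH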
Target sequence (Q13093 whole entry, looked up): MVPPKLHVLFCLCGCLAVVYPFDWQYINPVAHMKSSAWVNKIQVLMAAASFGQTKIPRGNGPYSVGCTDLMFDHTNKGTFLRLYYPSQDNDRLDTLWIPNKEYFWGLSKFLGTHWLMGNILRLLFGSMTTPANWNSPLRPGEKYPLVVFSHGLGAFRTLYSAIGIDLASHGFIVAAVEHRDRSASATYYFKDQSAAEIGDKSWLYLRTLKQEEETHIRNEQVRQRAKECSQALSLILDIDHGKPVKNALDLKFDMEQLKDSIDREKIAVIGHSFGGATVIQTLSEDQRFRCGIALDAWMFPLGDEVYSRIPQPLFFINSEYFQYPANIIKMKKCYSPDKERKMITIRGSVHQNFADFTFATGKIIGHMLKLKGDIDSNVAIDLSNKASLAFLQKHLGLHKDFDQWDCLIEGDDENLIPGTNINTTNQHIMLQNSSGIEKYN
PAFAH2 FP inh = PAFAH2 enzyme inhibitors, primary screen, biochemical, fluorescence polarization, human | Platelet-activating factor acetylhydrolase 2, cytoplasmic (Homo sapiens), Q99487 | recombinant PAFAH2, FP-rhodamine activity probe | inhibition, % at 3.39 µM | 340,000 tested, 0.99% active | AID 492956, 2010;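 active = inhibition above the mean over all tested compounds plus 3 SD, cut at about 30% in these data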;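 note: inhibitors block probe labeling of enzyme so polarization drops; 0% = enzyme with DMSO and 100% = wells lacking PAFAH2 protein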
IMP-1 inh = IMP-1 metallo-beta-lactamase inhibitors, primary screen, biochemical, epi-absorbance readout, Pseudomonas aeruginosa enzyme | metallo-beta-lactamase IMP-1 (Pseudomonas aeruginosa) | purified IMP-1, nitrocefin hydrolysis, epi-absorbance fluorescence | inhibition, % at 5.6 µM | 290,000 tested, 0.45% active;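 active = inhibition above the mean plus 3 SD of all compounds in the same screening run, cut at about 4.5% in these data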;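 note: 0% = IMP-1 with DMSO and 100% = DMSO wells lacking enzyme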
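Material – recombinant IMP-1 enzyme, purified · Amount – IMP-1 0.2 nM before substrate addition · Medium – HEPES buffer pH 7.1 with ZnSO4 and Brij 35 · Timing – 25 °C, 15 min preincubation, 25 min reaction · Measured by – plate fluorescence quenching by hydrolysis product, ex 480/em 530 nm · Read-out – percent enzyme inhibition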
* hit, by the source's call; nt = not tested or not shown.

SMILES	PAFAH1B2 FP inh	VIM-2 inh	PAFAH1B3 FP inh	pPAFAH inh	PAFAH2 FP inh	IMP-1 inh
CCn1c(CSc2nc3ccccc3s2)nnc1SCC(=O)c1ccc(Cl)cc1	4	-1	7	12	2	-5
O=C1N[C@H](Cc2ccccc2)COC(=O)[C@H](Cc2ccc(F)cc2)C/C=C\C[C@@H]1CC(=O)N(CCO)Cc1ccccc1	24	nt	12	6	5	nt
COc1ccc(Cn2c(-c3ccc(OC)cc3)n[nH]c2=S)cc1	4	11*	3	4	-1	-3
O=C(O)CN1CCCC1=Nc1ccccc1	-1	2	8	4	1	4.8*
Cc1ccc(C)c(S(=O)(=O)N2CCCCC2CCNC(=O)C(=O)NCc2ccncc2)c1 (configuration not stated)	0	nt	1	0	1	nt
CC(C)(C)c1cc[n+](C2=C([O-])c3ccccc3C(=O)/C2=N\S(=O)(=O)c2cccs2)cc1	nt	3	nt	12	nt	7.0*
Cc1ccc(S(=O)(=O)Nc2ccc(-c3nc4ccc(C)cc4s3)cc2)cc1	-7	-2	-2	26*	-2	-2
Cc1ncsc1CCSc1nc2ccccc2c(=O)n1C	5	21*	4	0	2	-3
CC(C)(C)OC(=O)C[C@@H]1C/C=C\C[C@@H](CC(=O)N(CCO)Cc2ccccc2)C(=O)N[C@H](C(C)(C)C)COC1=O	7	nt	2	13	4	nt
Cn1cccc1C1C=C(c2ccc(C(C)(C)C)cc2)Nc2ncnn21 (configuration not stated)	15	nt	8	11	2	nt
c1ccc(CSc2nnc3c(n2)OC(c2ccco2)Nc2ccccc2-3)cc1 (configuration not stated)	6	-3	0	26*	23	-2
O=C(O)c1cccc(-c2ccc(/C=c3/sc4nc5ccccc5n4c3=O)o2)c1	15	0	26*	26*	21	-1
O=S(=O)(c1ccc2ccccc2c1)N1CCOCC1	4	1	4	2	0	-1
CC(Sc1n[nH]c(-c2cccs2)n1)C(=O)Nc1ccc(C(N)=O)cc1 (configuration not stated)	3	nt	4	5	1	nt
CC1CC(=O)c2c(cc3c(-c4c(O)cc(O)c5c(O)c6c(cc45)OC(C)CC6=O)c(O)cc(O)c3c2O)O1 (configuration not stated)	53*	-3	76*	80*	62*	-1
Cc1oc(C)c2c(=O)ccc3c(c12)OC(N)=C(C#N)C3c1ccccc1Cl (configuration not stated)	-10	0	-1	25*	4	-1
O=C1NNC(c2ccccc2)=N/C1=C\c1ccco1	3	1	2	26*	14	0
O=C(CSC(=O)c1ccccc1)Nc1ccccc1F	-4	nt	10	3	4	nt
C=CCC[C@H](Cc1ccc(F)cc1)C(=O)OC[C@@H](NC(=O)[C@@H](CC=C)CC(=O)N(CCO)Cc1ccccc1)C(C)(C)C	3	nt	-4	4	8	nt
O=C(O)c1ccc(NC(=O)c2cccc(C(=O)Nc3ccc(C(=O)O)cc3)n2)cc1	31*	-2	40*	8	20	-3
COC(=O)[C@H](Cc1c[nH]c2ccccc12)NC(=O)NCc1ccccc1	0	1	2	1	-5	1
Cc1ccccc1CNS(=O)(=O)c1ccc2c(c1)C(C)(C)C(=O)N2C	-2	-1	4	7	-2	1
CCOC(=O)CSc1nnc(Cc2ccccc2)n1-c1ccc(C)cc1	7	-2	1	32*	8	-1
N=C1/C(=C\c2ccc(Br)o2)C(=O)N=C2SC(CC(=O)N3CCOCC3)=NN12	-3	-1	3	-2	9	-1
CC(C)(C)OC(=O)N1CCC(C(=O)Nc2ccc(C(=O)NCc3ccccc3)cc2)CC1	8	nt	10	nt	-4	nt
SMILES	PAFAH1B2 FP inh	VIM-2 inh	PAFAH1B3 FP inh	pPAFAH inh	PAFAH2 FP inh	IMP-1 inh
CCCSc1nsc(NC(=O)CCC)n1	9	-2	-1	31*	-5	-4
C=CCN(c1ccccc1OC)S(=O)(=O)c1cccc(C(=O)OCC(=O)c2c(N)n(C)c(=O)n(C)c2=O)c1	-3	nt	-6	nt	0	nt
CCCCOC(=O)Nc1nnc(CCc2ccccc2)s1	7	-2	4	26*	-1	-2
N#Cc1ccsc1NC(=O)CSc1nnc(-c2ccccc2)o1	0	-2	2	34*	7	-2
CCOc1ccc(NC(=O)CN(C)C(=O)CC2CC3CCC2C3)cc1OCC (configuration not stated)	-3	-2	0	0	-6	-2
O=C(C[n+]1ccccc1)N/N=C/c1cc(Br)ccc1O	2	-3	0	6	-1	-1
CN(c1ccccc1)S(=O)(=O)c1cc(C(=O)NCCCn2ccnc2)ccc1Cl	6	nt	-3	2	1	nt
CCN(CC)C(=O)[C@H]1C[C@H](CC(=O)NCCc2ccccn2)C(=O)N2CCc3c([nH]c4ccc(Cl)cc34)[C@]12C	0	nt	13	-1	-13	nt
CC1CCc2sc(C(=O)OCC(=O)NC(N)=O)cc2C1 (configuration not stated)	-3	-3	-3	2	3	-3
O=C(CCn1nnc2ccccc21)NNC(=O)C1CCCCC1	1	-1	4	25*	-1	-3
Cc1cc(CSCc2ccc(Cl)cc2)no1	27*	-1	-3	3	0	-1
N/C(=C\C(=O)c1cc(Cl)ccc1O)C(Cl)(Cl)Cl	0	-2	79*	4	15	-1
COc1ccc(S(=O)(=O)N2CCN(C)CC2c2ccccc2)cc1OC (configuration not stated)	1	nt	3	nt	-1	nt
Cn1nc(-c2ccc(C(=O)NCCO)cc2)c2ccccc2c1=O	0	10*	4	-5	-1	-1
COc1ccc(S(=O)(=O)N2CCC(C(=O)NC3CC3)CC2)cc1OC	-1	-2	10	3	9	-2
CCOC(=O)c1c(-c2ccc(OC)cc2)oc2ccc(O)cc12	0	-3	-7	31*	-2	-4
COc1ccccc1NC(=O)c1ccc(NC(=O)COC(=O)C2CC2C)cc1 (configuration not stated)	1	-1	3	34*	43*	-3
COc1cccc(C(=O)Nc2nnc(CCS(=O)(=O)c3ccc(C)cc3)s2)c1	11	7.9*	-1	-1	-6	0
O=C(C1=C(O)C(=O)N(CCc2ccccc2)C1c1cccnc1)c1ccco1 (configuration not stated)	8	4	4	-6	-5	5.9*
